One may read the GI50 as the concentration at which growth is held to half of that of the control. One may read the IC25 as the point of the concentration-response curve where the effect stands at 25%. As a reminder, the inhibition is the share of the control response that was lost under treatment. One may read the pIC50 as the IC50 on a negative log10 scale, so that one unit is a factor of ten.

pIC50: −log10 of the molar value. Active and inactive are the calls of the source. The rule behind the calls is not given here.

One assay deals with A549. Kind of assay: Growth inhibition of human A549 cells incubated for 4 days by WST-1 assay. Format: functional. The conditions noted are these: A549, 96 h. The method in brief:
(§1)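 Cells were kept at 37 °C under 5% CO2 and plated on day 0 at 500–5000 cells/well. On day 1 they received ten concentrations from 0.0025 to 50 µM (final), in triplicate. On day 4 WST-1 was added, followed by 30 min–4 h incubation and absorbance at 450 nm. GI50 is the concentration killing 50% of cells.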

In the next assay the test system is MDA-MB-231. Put plainly: Growth inhibition of human MDA-MB-231 cells incubated for 4 days by WST-1 assay. The note with it: MDA-MB-231, 96 h. It is filed as functional. The method, boiled down:
as §1
(In general: Tetrazolium dyes change colour on reduction, which living cells bring about.)

Assay [1] is described as follows: Growth inhibition of human HCT116 cells incubated for 4 days by WST-1 assay. It is filed as functional. The note with it: HCT-116, 96 h. The method, boiled down: as §1
In a further assay the test system is HT-29. Kind of assay: Growth inhibition of human HT-29 cells incubated for 4 days by WST-1 assay. Format: functional. The note with it: HT-29, 96 h. The method in brief: as §1
A further assay relates to NCI-H460. Kind of assay: Growth inhibition of human NCI-H460 cells incubated for 4 days by WST-1 assay. Format: functional. The note with it: NCI-H460, 96 h. The method in brief: as §1
The next assay deals with K562. Kind of assay: Growth inhibition of human K562 cells incubated for 4 days by WST-1 assay. It is filed as functional. The note with it: K562, 96 h. The method in brief:
as §1

Assay [2] deals with KB. Put plainly: Growth inhibition of human KB cells at 10 uM after 72 hrs by MTS assay. Format: functional. The note with it: read-out: GI. The method, boiled down: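 KB cells were grown in DMEM with 25 mM glucose and 10% FCS at 37 °C, 5% CO2, and seeded at 500 cells/well. 24 h later, compound in DMSO (1% final) was added at 10 µM or 1 µM for 72 h; controls received DMSO alone. Runs were in duplicate. Viable cells were read with MTS at 490 nm.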

The test system of another assay is HepG2. Kind of assay: Growth inhibition of human HepG2 cells incubated for 4 days by WST-1 assay. The conditions noted are these: HepG2, 96 h. Format: functional. The method, boiled down: as §1
The nature of assay [3]: Growth inhibition of human PK59 cells incubated for 4 days by WST-1 assay. It is filed as functional. The note with it: PK-59, 96 h. The method in brief:
as §1

The species named for assay [4] is Ovis aries. Put plainly: Induction of sheep brain microtubule disassembly by UV spectrophotometric analysis. The method in brief:
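Sheep brain tubulin, purified by two assembly/disassembly cycles and held in MES buffer with GTP at pH 6.6, was polymerized at 37 °C for 10 min. Compound was then added to the MTs at 0 °C and depolymerization was followed over the next few minutes by turbidity at 350 nm.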

The species entered for assay [5] is Ovis aries. Put plainly: (§2) Inhibition of sheep brain tubulin polymerization by UV spectrophotometric analysis. The arrangement: concentration or dose not given beside the values. The note with it: concentration not given here. The method in brief: (§3)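 Tubulin purified from sheep brain by two assembly/disassembly cycles, about 2–3 mg/mL in 0.1 M MES, 0.5 mM MgCl2, 1 mM EGTA, 1 mM GTP, pH 6.6. Compound in DMSO added at 0 °C, then moved to a 37 °C thermostated cell. Assembly followed by turbidity at 350 nm for a few min.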

The subject of a further assay is MCF7. Put plainly: Growth inhibition of human MCF7 cells incubated for 4 days by WST-1 assay. The note with it: MCF7, 96 h. It is filed as functional. The method, boiled down: as §1
Assay [6] in a line: Growth inhibition of human MIAPaCa2 cells incubated for 4 days by WST-1 assay. It is filed as functional. The conditions noted are these: MIA PaCa-2, 96 h. The method in brief:
as §1

Assay [7] deals with T1, Kinesin-like protein KIF20A (Homo sapiens, UniProt O95235).
T1 sequence (O95235 whole entry): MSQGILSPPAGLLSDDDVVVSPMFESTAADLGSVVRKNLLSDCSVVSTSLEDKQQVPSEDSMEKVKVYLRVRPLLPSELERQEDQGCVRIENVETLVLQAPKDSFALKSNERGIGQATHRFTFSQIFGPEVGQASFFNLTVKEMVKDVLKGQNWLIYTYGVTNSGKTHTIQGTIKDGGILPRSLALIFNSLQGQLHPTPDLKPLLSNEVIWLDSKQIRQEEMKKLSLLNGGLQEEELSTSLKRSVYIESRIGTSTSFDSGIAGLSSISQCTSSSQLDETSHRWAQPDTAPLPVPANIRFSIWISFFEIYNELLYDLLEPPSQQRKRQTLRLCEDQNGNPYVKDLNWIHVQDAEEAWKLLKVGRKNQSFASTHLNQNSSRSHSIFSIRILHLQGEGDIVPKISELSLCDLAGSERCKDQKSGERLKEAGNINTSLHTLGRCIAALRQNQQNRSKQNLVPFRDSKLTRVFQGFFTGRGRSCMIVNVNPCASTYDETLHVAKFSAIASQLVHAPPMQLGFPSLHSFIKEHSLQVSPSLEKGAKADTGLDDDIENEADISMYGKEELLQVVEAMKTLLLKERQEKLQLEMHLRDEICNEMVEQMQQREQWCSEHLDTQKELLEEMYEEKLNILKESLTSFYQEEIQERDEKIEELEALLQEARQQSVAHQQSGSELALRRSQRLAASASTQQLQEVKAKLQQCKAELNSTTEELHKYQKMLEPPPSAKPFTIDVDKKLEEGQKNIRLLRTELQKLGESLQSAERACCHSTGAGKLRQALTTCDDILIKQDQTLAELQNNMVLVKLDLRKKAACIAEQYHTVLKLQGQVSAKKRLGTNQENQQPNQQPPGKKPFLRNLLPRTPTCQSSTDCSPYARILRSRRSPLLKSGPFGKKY
Kind of assay: Inhibition of N-terminal MKLP2 (56 to 505 residues) ATPase basal activity isolated from human hepatocellular carcinoma cells by pyruvate kinase/lactate dehydrogenase enzyme linked assay.

Assay [8] addresses T1, Kinesin-like protein KIF20A. Put plainly: Inhibition of microtubule-stimulated N-terminal MKLP-2 (56 to 505 residues) ATPase activity isolated from human hepatocellular carcinoma cells by pyruvate kinase/lactate dehydrogenase enzyme linked assay.
Assay [9] deals with KB. Put plainly: Growth inhibition of human KB cells after 72 hrs by MTS assay. Format: functional.
Assay [10] can be described thus: as §2. Details: species or system Ovis aries. The method, boiled down: as §3
The species entered for assay [11] is Ovis aries. Kind of assay: Inhibition of sheep brain microtubule disassembly by UV spectrophotometric analysis. The arrangement: concentration or dose not given beside the values.

Consider `N#C/C(=C\c1cccnc1)c1c[nH]c2ccccc12`, for which the GI50 was over 50 µM in the assay on A549; over 50 µM with MDA-MB-231; over 50 µM in [1]; over 50 µM in the assay with HT-29; over 50 µM in the assay on NCI-H460; 21.6 µM in the assay with K562. Moreover, the concentration for 50% growth inhibition (GI50) (in the assay on HepG2; in assay [3]; with MCF7; in [6]) was over 50 µM throughout. Also, the concentration for an effect of 25% (IC25) with HT-29 was found to be 7.5 µM; in the assay on NCI-H460 it was 18.5 µM; in the assay with MCF7, 28.6 µM. For the same compound, the inhibition of growth at 10 µM with KB [2] is 27%. Moreover, the result in the assay filed under Ovis aries [4] was inactive. The inhibition in the assay listed under Ovis aries [5] was determined as 11%.
With `CC(=O)O[C@@]12CO[C@@H]1C[C@H](O)[C@@]1(C)C(=O)[C@H](O)C3=C(C)[C@@H](OC(=O)[C@H](O)[C@@H](NC(=O)OC(C)(C)C)c4ccccc4)C[C@@](O)([C@@H](OC(=O)c4ccccc4)[C@H]21)C3(C)C` [DOCETAXEL ANHYDROUS], the IC50 result in assay [7] and in assay [8] was “Not Active” throughout. In the assay on KB [9], this compound yielded a 50% growth inhibitory concentration (GI50) of 0.13 nM.
`CC(=O)O[C@H]1C(=O)[C@@]2(C)[C@H]([C@H](OC(=O)c3ccccc3)[C@]3(O)C[C@H](OC(=O)[C@H](O)[C@@H](NC(=O)c4ccccc4)c4ccccc4)C(C)=C1C3(C)C)[C@]1(OC(C)=O)CO[C@@H]1C[C@@H]2O` [PACLITAXEL]: the IC50 result in assay [7] and in [8] was “Not Active” each time. This compound came in with a GI50 in the assay with KB [9] of 1 nM. This compound had a negative-log IC50 (pIC50) in assay [10] of 6.00.
For `COc1cc2c(c(OC)c1OC)-c1ccc(OC)c(=O)cc1[C@@H](NC(C)=O)CC2` [COLCHICINE], the IC50 result in [7] and in [8] was “Not Active” throughout. In addition, in the assay on KB [9], the 50% growth inhibitory concentration (GI50) was found to be 4.2 nM.
On to `COc1ccc2c(c1)c(/C(C#N)=C/c1cccnc1)cn2C`, for which the Activity in the assay listed under Ovis aries [11] stood at 15%. The IC50 result in assay [7] and in assay [8] was “Not Active” each time. Besides, the inhibition of growth at 10 µM in the assay on KB [2] is 33%. In assay [10], this compound had a pIC50 of 3.94. This compound registered an inhibition in the assay listed under Ovis aries [5] of 53%.

The values are drawn from ChEMBL document CHEMBL3751740, “New MKLP-2 inhibitors in the paprotrain series: Design, synthesis and biological evaluations” (Bioorg Med Chem, 2016).
